{"source": "ChEMBL document CHEMBL4118027", "about": "“Preussilides A-F, Bicyclic Polyketides from the Endophytic Fungus Preussia similis with Antiproliferative Activity” (J Nat Prod, 2017)", "key": {"Mucor hiemalis": {"test_system": "Mucor hiemalis", "experiment": "Antifungal activity against Mucor hiemalis DSM 2656 by serial dilution method", "assay_type": "functional, organism-based"}, "Caenorhabditis elegans": {"test_system": "Caenorhabditis elegans", "experiment": "Nematicidal activity against Caenorhabditis elegans up to 100 ug/ml", "assay_type": "functional, organism-based"}, "A-431": {"test_system": "A-431", "experiment": "Cytotoxicity against human A431 cells assessed as reduction in cell viability after 5 days by MTT assay", "assay_type": "functional, cell-based", "conditions": "A-431, 120 h", "how_it_was_run": "(§1)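 MTT viability assay run over 5 days on a panel of eight lines (L929, KB3.1, A431, A549, SKOV-3, PC-3, MCF-7, U2OS). IC50 values were derived.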"}, "Micrococcus luteus": {"test_system": "Micrococcus luteus", "experiment": "Antibacterial activity against Micrococcus luteus DSM 1790 by serial dilution method", "assay_type": "functional, organism-based"}, "Setaria italica": {"test_system": "Setaria italica", "experiment": "Phytotoxicity against Setaria italica assessed as inhibition of seedling germination at 100 ug/disk", "assay_type": "functional, organism-based"}, "PC-3": {"test_system": "PC-3", "experiment": "Cytotoxicity against human PC3 cells assessed as reduction in cell viability after 5 days by MTT assay", "assay_type": "functional, cell-based", "conditions": "PC-3, 120 h", "how_it_was_run": "as §1"}, "Aspergillus fumigatus": {"test_system": "Aspergillus fumigatus", "experiment": "Antifungal activity against Aspergillus fumigatus DSM 819 by serial dilution method", "assay_type": "functional"}, "Wickerhamomyces anomalus": {"test_system": "Wickerhamomyces anomalus", "experiment": "Antifungal activity against Pichia anomala DSM 6766 by serial dilution method", "assay_type": "functional, organism-based"}, "Lepidium sativum": {"test_system": "Lepidium sativum", "experiment": "Phytotoxicity against Lepidium sativum assessed as inhibition of seedling germination at 100 ug/disk", "assay_type": "functional, organism-based"}, "U2OS [1]": {"test_system": "U2OS", "experiment": "Cell cycle arrest in human U2OS cells assessed as accumulation at G1 phase at 5 ug/ml after 18 hrs by propidium iodide staining based flow cytometry (reference value: 50.1%)", "assay_type": "functional", "how_it_was_run": "(§2)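 U2OS were seeded at 7 × 10^5/well in six-well plates and exposed to 5 or 10 μg/mL for 18 h after spreading, with untreated and DMSO mock controls. Cells were trypsinized, fixed in 2% PFA/PBS, then in ice-cold methanol 30 min. Staining: anti-tubulin/anti-lamin antibodies plus RNase A and propidium iodide. Flow cytometry assigned G1, S, G2-M and sub-G1 by DNA content.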"}, "Escherichia coli": {"test_system": "Escherichia coli", "experiment": "Antibacterial activity against Escherichia coli DSM 498 by serial dilution method", "assay_type": "functional, organism-based"}, "U2OS [2]": {"test_system": "U2OS", "experiment": "Induction of apoptosis in human U2OS cells assessed as tubulin fragmentation up to 10 ug/ml after 18 hrs by flow cytometry", "assay_type": "functional, cell-based", "how_it_was_run": "as §2"}, "U2OS [3]": {"test_system": "U2OS", "experiment": "Cytotoxicity against human U2OS cells assessed as reduction in cell viability after 5 days by MTT assay", "assay_type": "functional, cell-based", "conditions": "120 h", "how_it_was_run": "as §1"}, "U2OS [4]": {"test_system": "U2OS", "experiment": "Cell cycle arrest in human U2OS cells assessed as accumulation at G1 phase at 10 ug/ml after 18 hrs by propidium iodide staining based flow cytometry (reference value: 50.1%)", "assay_type": "functional", "how_it_was_run": "as §2"}, "Bacillus subtilis": {"test_system": "Bacillus subtilis", "experiment": "Antibacterial activity against Bacillus subtilis DSM 10 by serial dilution method", "assay_type": "functional, organism-based"}, "U2OS [5]": {"test_system": "U2OS", "experiment": "Induction of apoptosis in human U2OS cells assessed as caspase-3/7 cleavage at 5 ug/ml after 18 hrs by caspase-3/7 green reagent based flow cytometry (reference value: 8.04%)"}, "L929 [6]": {"test_system": "L929", "experiment": "Cytotoxicity against mouse L929 cells assessed as reduction in cell viability after 5 days by MTT assay", "assay_type": "functional, cell-based", "conditions": "L929, 120 h", "how_it_was_run": "as §1"}, "[7]": {"test_system": "Chromobacterium violaceum", "experiment": "Antibacterial activity against Chromobacterium violaceum DSM 30191 by serial dilution method", "assay_type": "functional, organism-based"}, "Sclerotinia sclerotiorum": {"test_system": "Sclerotinia sclerotiorum", "experiment": "Antifungal activity against Sclerotinia sclerotiorum DSM 1946 at 100 ug/disk after 5 days by disk diffusion assay", "assay_type": "functional", "conditions": "DSM 1946, 120 h, read-out: IZ", "how_it_was_run": "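Disk diffusion on YMG medium seeded with a mycelial suspension of the non-sporulating test fungus. Paper disks carried […] compound. Nystatin at 20 μg/disk was the positive control. Inhibition zone diameter (mm) was read after 5 days.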"}, "KB 3-1": {"test_system": "KB 3-1", "experiment": "Cytotoxicity against human KB3-1 cells assessed as reduction in cell viability after 5 days by MTT assay", "assay_type": "functional, cell-based", "conditions": "KB 3-1, 120 h", "how_it_was_run": "as §1"}, "A549": {"test_system": "A549", "experiment": "Cytotoxicity against human A549 cells assessed as reduction in cell viability after 5 days by MTT assay", "assay_type": "functional, cell-based", "conditions": "A549, 120 h", "how_it_was_run": "as §1"}, "U2OS [8]": {"test_system": "U2OS", "experiment": "Cell cycle arrest in human U2OS cells assessed as accumulation at sub-G1 phase at 10 ug/ml after 18 hrs by propidium iodide staining based flow cytometry (reference value: 0.19%)", "assay_type": "functional", "how_it_was_run": "as §2"}, "[9]": {"test_system": "Mycolicibacterium smegmatis", "experiment": "Antibacterial activity against Mycobacterium smegmatis ATCC 700084 by serial dilution method", "assay_type": "functional, organism-based"}, "U2OS [10]": {"test_system": "U2OS", "experiment": "Cell cycle arrest in human U2OS cells assessed as accumulation at S phase at 5 ug/ml after 18 hrs by propidium iodide staining based flow cytometry (reference value: 19%)", "assay_type": "functional", "how_it_was_run": "as §2"}, "Pseudomonas aeruginosa": {"test_system": "Pseudomonas aeruginosa", "experiment": "Antibacterial activity against Pseudomonas aeruginosa PA14 by serial dilution method", "assay_type": "functional, organism-based"}, "Rhodotorula glutinis": {"test_system": "Rhodotorula glutinis", "experiment": "Antifungal activity against Rhodotorula glutinis DSM 10134 by serial dilution method", "assay_type": "functional, organism-based"}, "U2OS [11]": {"test_system": "U2OS", "experiment": "Cell cycle arrest in human U2OS cells assessed as small cells with reduced nuclear size at 5 ug/ml after 18 hrs by propidium iodide staining based flow cytometry (reference value: 0.19%)", "assay_type": "functional", "set-up": "scale not given: the % may be the effect or the level left", "how_it_was_run": "as §2"}, "U2OS [12]": {"test_system": "U2OS", "experiment": "Induction of apoptosis in human U2OS cells assessed as caspase-3/7 cleavage at 10 ug/ml after 18 hrs by caspase-3/7 green reagent based flow cytometry (reference value: 8.04%)"}, "U2OS [13]": {"test_system": "U2OS", "experiment": "Cell cycle arrest in human U2OS cells assessed as accumulation at G2/M phase at 5 ug/ml after 18 hrs by propidium iodide staining based flow cytometry (reference value: 24.3%)", "assay_type": "functional", "how_it_was_run": "as §2"}, "U2OS [14]": {"test_system": "U2OS", "experiment": "Ratio of compound effect for induction of multipolar and duplicated spindle formation to compound effect for cytotoxicity for human U2OS cells", "assay_type": "functional", "how_it_was_run": "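Spindle arm: U2OS in DMEM (4.5 g/L glucose, 10% FBS) at 37 °C, 7% CO2, on fibronectin-coated coverslips, adhered 16 h. Treated 24 h at 0.25–10 μg/mL (diluted from 1 mg/mL DMSO stock) with a DMSO control, PFA-fixed, and anti-α-tubulin immunostained to score mitotic spindles. Cytotoxicity arm: 5-day MTT. Ratio compares spindle-inducing concentration with cytotoxic concentration.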"}, "SK-OV-3": {"test_system": "SK-OV-3", "experiment": "Cytotoxicity against human SKOV3 cells assessed as reduction in cell viability after 5 days by MTT assay", "assay_type": "functional, cell-based", "conditions": "SK-OV-3, 120 h", "how_it_was_run": "as §1"}, "MCF7": {"test_system": "MCF7", "experiment": "Cytotoxicity against human MCF7 cells assessed as reduction in cell viability after 5 days by MTT assay", "assay_type": "functional, cell-based", "conditions": "MCF7, 120 h", "how_it_was_run": "as §1"}, "L929 [15]": {"test_system": "L929", "experiment": "Induction of nuclear fragmentation in mouse L929 cells at cytotoxic IC50 by DAPI staining based microscopic method", "assay_type": "functional, cell-based"}, "U2OS [16]": {"test_system": "U2OS", "experiment": "Induction of morphological changes in human U2OS cells assessed as multipolar and duplicated spindle formation at 0.25 to 5 ug/ml after 24 hrs by DAPI staining based immunofluorescence microscopic method", "assay_type": "functional, cell-based", "how_it_was_run": "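U2OS in DMEM (4.5 g/L glucose, 10% FBS), 37 °C, 7% CO2, seeded 3 × 10^4/well on fibronectin-coated coverslips and adhered 16 h. Treated 24 h at 0.25, 0.5, 2.5, 5 or 10 μg/mL (diluted from 1 mg/mL DMSO stock), DMSO control. Fixed in 4% PFA/PBS 20 min; anti-α-tubulin (DM1A), phalloidin-Alexa 488 and DNA stain; immunofluorescence imaging.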"}, "U2OS [17]": {"test_system": "U2OS", "experiment": "Induction of apoptosis in human U2OS cells assessed as lamin fragmentation up to 10 ug/ml after 18 hrs by flow cytometry", "assay_type": "functional, cell-based", "how_it_was_run": "as §2"}}, "note": "Calls of active or inactive are those of the source. No cut-off for these calls is given here."}
{"compound": "CC(=O)CC1=C(C)C=C2C[C@@H](C)C(=O)[C@@H](C)[C@@H]2[C@H]1/C=C(C)/C=C(C)/C=C/C(=O)O", "values": [{"measurement": "Activity", "setting": "Mucor hiemalis", "result": "inactive"}, {"measurement": "Activity", "setting": "Caenorhabditis elegans", "result": "inactive"}, {"measurement": "IC50", "setting": "A-431", "result": 10.1, "unit": "µM"}, {"measurement": "Activity", "setting": "Micrococcus luteus", "result": "inactive"}, {"measurement": "Activity", "setting": "Setaria italica", "result": "inactive"}, {"measurement": "IC50", "setting": "PC-3", "result": 18.4, "unit": "µM"}, {"measurement": "MIC", "setting": "Aspergillus fumigatus", "result": 8.3, "unit": "µg/mL"}, {"measurement": "Activity", "setting": "Wickerhamomyces anomalus", "result": "inactive"}, {"measurement": "Activity", "setting": "Lepidium sativum", "result": "inactive"}, {"measurement": "Activity", "setting": "U2OS [1]", "result": 56.3, "unit": "%"}, {"measurement": "Activity", "setting": "Escherichia coli", "result": "inactive"}, {"measurement": "Activity", "setting": "U2OS [2]", "result": "Active"}, {"measurement": "IC50", "setting": "U2OS [3]", "result": 6.8, "unit": "µM"}, {"measurement": "Activity", "setting": "U2OS [4]", "result": 50.7, "unit": "%"}, {"measurement": "Activity", "setting": "Bacillus subtilis", "result": "inactive"}, {"measurement": "Activity", "setting": "U2OS [5]", "result": 3.45, "unit": "%"}, {"measurement": "IC50", "setting": "L929 [6]", "result": 9.1, "unit": "µM"}, {"measurement": "Activity", "setting": "[7]", "result": "inactive"}, {"measurement": "zone of inhibition at 100 µg/disc", "setting": "Sclerotinia sclerotiorum", "result": 29, "unit": "mm"}, {"measurement": "IC50", "setting": "KB 3-1", "result": 2.5, "unit": "µM"}, {"measurement": "IC50", "setting": "A549", "result": 22.9, "unit": "µM"}, {"measurement": "Activity", "setting": "U2OS [8]", "result": 21.9, "unit": "%"}, {"measurement": "Activity", "setting": "[9]", "result": "inactive"}, {"measurement": "Activity", "setting": "U2OS [10]", "result": 17.4, "unit": "%"}, {"measurement": "Activity", "setting": "Pseudomonas aeruginosa", "result": "inactive"}, {"measurement": "Activity", "setting": "Rhodotorula glutinis", "result": "inactive"}, {"measurement": "Activity", "setting": "U2OS [11]", "result": 1.96, "unit": "%"}, {"measurement": "Activity", "setting": "U2OS [12]", "result": 5.72, "unit": "%"}, {"measurement": "Activity", "setting": "U2OS [13]", "result": 19.1, "unit": "%"}, {"measurement": "Ratio", "setting": "U2OS [14]", "result": "10 - 20"}, {"measurement": "IC50", "setting": "SK-OV-3", "result": 15.6, "unit": "µM"}, {"measurement": "IC50", "setting": "MCF7", "result": 7.3, "unit": "µM"}, {"measurement": "Activity", "setting": "L929 [15]", "result": "Active"}, {"measurement": "Activity", "setting": "U2OS [16]", "result": "Active"}, {"measurement": "Activity", "setting": "U2OS [17]", "result": "Active"}]}
